We go through one molecule from ChEMBL document CHEMBL1153229, “The first synthetic agonists of FFA2: Discovery and SAR of phenylacetamides as allosteric modulators” (Bioorg Med Chem Lett, 2010).

The target in data set [1] is T1, Free fatty acid receptor 2 (Homo sapiens, UniProt O15552).
T1 sequence (O15552 whole entry): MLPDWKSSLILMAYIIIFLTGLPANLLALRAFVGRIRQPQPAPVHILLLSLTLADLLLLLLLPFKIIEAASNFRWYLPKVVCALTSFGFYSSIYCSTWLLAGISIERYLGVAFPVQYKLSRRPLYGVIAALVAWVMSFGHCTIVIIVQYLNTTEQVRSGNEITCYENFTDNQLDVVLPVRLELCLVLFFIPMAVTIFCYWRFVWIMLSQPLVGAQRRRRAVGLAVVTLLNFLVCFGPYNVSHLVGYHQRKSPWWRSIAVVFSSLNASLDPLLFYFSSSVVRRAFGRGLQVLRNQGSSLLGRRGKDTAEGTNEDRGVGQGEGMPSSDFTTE
As to the kind of experiment: Agonist activity at human FFA2 receptor expressed in CHO cells assessed as inhibition of forskolin-induced cAMP production. Type of data set: functional, cell-based. In outline: (§1)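 Suspended cells, 10,000 per well, in Hank's balanced salt solution with 25 mM HEPES and 0.01% (w/v) BSA. Stimulated with forskolin (5 μM final) plus serially diluted test ligands, room temperature for 30 min. Antibody and lysis reagents then added, followed by overnight dark incubation with detection solution. Luminescence read (RLU). Efficacy expressed relative to acetate. Means of four experiments.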

For data set [2], the system named is Rattus norvegicus. The experiment in a line: Clearance in Sprague-Dawley rat at 0.5 mg/kg, iv. The data set is classed as ADME, organism-based. The arrangement: dose 0.5 mg/kg, route intravenous. The note with it: in vivo. In outline: (§2)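 Male Sprague-Dawley rats dosed 0.5 mg/kg iv.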
Data set [3] relates to Rattus norvegicus. As to the kind of experiment: AUC in Sprague-Dawley rat at 0.5 mg/kg, iv. The data set is classed as ADME, organism-based, Plasma. Also noted: dose 0.5 mg/kg, route intravenous. The settings on record: in vivo. In outline: as §2
Data set [4] in a line: Mean residence time in Sprague-Dawley rat at 0.5 mg/kg, iv. The data set is classed as ADME, organism-based. The arrangement: dose 0.5 mg/kg, route intravenous. The settings on record: in vivo. The procedure, abridged: as §2
Data set [5] can be described thus: Volume of distribution at steady state in Sprague-Dawley rat at 0.5 mg/kg, iv. The note with it: in vivo, read-out: Vdss. Type of data set: ADME, organism-based. Also noted: dose 0.5 mg/kg, route intravenous. In outline: as §2
Data set [6] in a line: Cmax in mouse at 5 mg/kg, po. The note with it: in vivo. The arrangement: dose 5 mg/kg, route oral. The data set is classed as ADME, organism-based.
Data set [7] in a line: AUC in mouse at 5 mg/kg, po. Also noted: dose 5 mg/kg, route oral. Type of data set: ADME, organism-based. The note with it: plasma.
Data set [8] in a line: Mean residence time in mouse at 5 mg/kg, po. The data set is classed as ADME, organism-based. Also noted: dose 5 mg/kg, route oral. The settings on record: in vivo.
Data set [9] in a line: Tmax in mouse at 5 mg/kg, po. The data set is classed as ADME, organism-based. Also noted: dose 5 mg/kg, route oral. The settings on record: in vivo.
The target in data set [10] is T2, Free fatty acid receptor 2 (Homo sapiens) (UniProt O15552).
T2 sequence (whole entry): T1 sequence (O15552 whole entry)
As to the kind of experiment: Agonist activity at human FFA2 receptor expressed in CHO cells assessed as inhibition of forskolin-induced cAMP production relative to acetate. The data set is classed as functional, cell-based. In outline:
as §1

In the next data set the test system is 3T3-L1. The experiment in a line: Inhibition of lipolysis in mouse 3T3L1 cells. The data set is classed as functional, cell-based. In outline: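 Lipolysis measured in 3T3L1 adipocytes across a concentration range of test compound. Sensitivity to pertussis toxin treatment also examined. Means of three experiments.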
Data set [11] has as its system Mus musculus. The experiment in a line: Reduction in plasma free fatty acid level in overnight fasted FFA2 knockout C57BL/6 mouse at 3 mg/kg, ip after 15 mins. The data set is classed as functional, organism-based. Also noted: dose 3 mg/kg. The procedure, abridged: (§3)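 Male-unspecified C57BL6 mice, wild type or FFA2 knockout, fasted overnight. Given compound or vehicle (10% dimethyl acetamide, 10% ethanol, 30% propylene glycol, 50% saline) ip at 10 ml/kg. Tail blood sampled before and 15 minutes after injection. Plasma FFA measured by enzymatic kit. Ten animals per group; t test.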

The test system of data set [12] is Mus musculus. The experiment in a line: Reduction in plasma free fatty acid level in overnight fasted wild type C57BL/6 mouse at 3 mg/kg, ip after 15 mins. Type of data set: functional, organism-based. The arrangement: dose 3 mg/kg. In outline:
as §3

The target in data set [13] is Free fatty acid receptor 1 (Homo sapiens) (UniProt O14842). As to the kind of experiment: Agonist activity at FFA1 receptor up to 30 uM. Type of data set: functional.
For data set [14], the system named is Mus musculus. The experiment in a line: Reduction in plasma free fatty acid level in overnight fasted FFA2 knockout C57BL/6 mouse at 20 mg/kg, ip after 15 mins. The data set is classed as functional, organism-based. Also noted: dose 20 mg/kg. The procedure, abridged: as §3
The test system of data set [15] is Mus musculus. The experiment in a line: Reduction in plasma free fatty acid level in overnight fasted wild type C57BL/6 mouse at 20 mg/kg, ip after 15 mins. The data set is classed as functional, organism-based. Also noted: dose 20 mg/kg. In outline:
as §3

For data set [16], the target named is C-C chemokine receptor type 2 (Homo sapiens) (UniProt P41597). As to the kind of experiment: Agonist activity at CCR2 up to 30 uM. The data set is classed as functional.
The target of data set [17] is T3, C-X-C chemokine receptor type 3 (Homo sapiens) (UniProt P49682).
T3 sequence (whole entry): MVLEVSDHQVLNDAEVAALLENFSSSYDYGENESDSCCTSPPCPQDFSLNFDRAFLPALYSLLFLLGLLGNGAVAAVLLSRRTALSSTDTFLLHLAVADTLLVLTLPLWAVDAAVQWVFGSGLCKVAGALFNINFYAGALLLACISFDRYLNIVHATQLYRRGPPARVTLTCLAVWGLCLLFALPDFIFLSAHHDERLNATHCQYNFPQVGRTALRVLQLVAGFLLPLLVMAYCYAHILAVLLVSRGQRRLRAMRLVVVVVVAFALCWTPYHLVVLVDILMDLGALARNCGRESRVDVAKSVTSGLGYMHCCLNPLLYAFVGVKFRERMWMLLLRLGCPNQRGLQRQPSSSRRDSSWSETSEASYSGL
As to the kind of experiment: Agonist activity at CXCR3 up to 30 uM. Type of data set: functional.

Data set [18] has as its target C-X-C chemokine receptor type 4 (Homo sapiens) (UniProt P61073). As to the kind of experiment: Agonist activity at CXCR4 up to 30 uM. Type of data set: functional.
In data set [19] the target is T4, C-C chemokine receptor type 7 (Homo sapiens) (UniProt P32248).
T4 sequence (whole entry): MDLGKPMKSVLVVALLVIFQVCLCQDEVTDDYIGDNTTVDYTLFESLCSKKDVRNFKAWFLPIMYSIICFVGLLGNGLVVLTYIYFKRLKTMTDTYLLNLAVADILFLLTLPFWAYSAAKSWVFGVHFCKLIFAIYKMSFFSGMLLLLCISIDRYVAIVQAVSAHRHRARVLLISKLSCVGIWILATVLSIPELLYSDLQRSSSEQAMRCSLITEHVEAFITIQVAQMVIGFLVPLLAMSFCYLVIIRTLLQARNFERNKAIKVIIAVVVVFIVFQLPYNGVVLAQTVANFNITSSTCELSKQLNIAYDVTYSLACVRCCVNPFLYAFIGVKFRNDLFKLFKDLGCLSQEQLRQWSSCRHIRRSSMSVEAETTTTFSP
The experiment in a line: Agonist activity at CCR7 up to 30 uM. The data set is classed as functional.

Data set [20] addresses Growth hormone secretagogue receptor type 1 (Homo sapiens) (UniProt Q92847). The experiment in a line: Agonist activity at GHSR up to 30 uM. Type of data set: functional.
For data set [21], the target named is T5, Endothelin receptor type B (Homo sapiens) (UniProt P24530).
T5 sequence (whole entry): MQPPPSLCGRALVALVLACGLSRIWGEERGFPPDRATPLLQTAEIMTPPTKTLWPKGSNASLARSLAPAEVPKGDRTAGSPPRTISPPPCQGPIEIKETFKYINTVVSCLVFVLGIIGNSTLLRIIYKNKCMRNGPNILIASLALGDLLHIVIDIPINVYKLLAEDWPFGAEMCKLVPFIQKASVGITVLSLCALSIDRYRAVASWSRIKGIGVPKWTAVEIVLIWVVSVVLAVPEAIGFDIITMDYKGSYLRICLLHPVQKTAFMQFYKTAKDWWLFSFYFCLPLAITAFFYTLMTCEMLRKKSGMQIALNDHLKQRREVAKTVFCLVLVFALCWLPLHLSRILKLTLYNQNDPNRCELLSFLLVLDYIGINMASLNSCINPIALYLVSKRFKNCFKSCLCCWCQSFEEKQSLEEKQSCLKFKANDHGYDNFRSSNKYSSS
The experiment in a line: Agonist activity at ETBR up to 30 uM. Type of data set: functional.

The source made the active and inactive calls. The rule behind the calls is not given here.

Growth hormone secretagogue receptor type 1 (Homo sapiens), sequence (Q92847 whole entry): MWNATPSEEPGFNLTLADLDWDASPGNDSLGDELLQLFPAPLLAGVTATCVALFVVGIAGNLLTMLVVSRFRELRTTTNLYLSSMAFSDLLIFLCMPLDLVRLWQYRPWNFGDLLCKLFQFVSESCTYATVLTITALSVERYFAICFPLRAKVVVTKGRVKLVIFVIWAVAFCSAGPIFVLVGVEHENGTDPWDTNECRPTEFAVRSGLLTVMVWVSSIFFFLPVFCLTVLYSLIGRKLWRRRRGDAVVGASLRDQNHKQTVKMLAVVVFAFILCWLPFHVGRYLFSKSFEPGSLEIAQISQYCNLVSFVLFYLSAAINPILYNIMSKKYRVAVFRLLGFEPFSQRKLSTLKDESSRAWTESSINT
C-X-C chemokine receptor type 4 (Homo sapiens), sequence (P61073 whole entry): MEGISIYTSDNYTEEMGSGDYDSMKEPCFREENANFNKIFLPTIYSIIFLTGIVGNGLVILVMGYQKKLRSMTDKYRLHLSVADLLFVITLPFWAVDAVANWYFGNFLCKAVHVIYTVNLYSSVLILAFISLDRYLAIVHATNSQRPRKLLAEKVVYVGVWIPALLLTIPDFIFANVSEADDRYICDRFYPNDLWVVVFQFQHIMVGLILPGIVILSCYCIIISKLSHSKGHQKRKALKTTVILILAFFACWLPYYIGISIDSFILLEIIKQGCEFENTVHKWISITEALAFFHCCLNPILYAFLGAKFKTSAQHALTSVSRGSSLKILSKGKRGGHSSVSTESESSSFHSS
C-C chemokine receptor type 2 (Homo sapiens), sequence (P41597 whole entry, looked up): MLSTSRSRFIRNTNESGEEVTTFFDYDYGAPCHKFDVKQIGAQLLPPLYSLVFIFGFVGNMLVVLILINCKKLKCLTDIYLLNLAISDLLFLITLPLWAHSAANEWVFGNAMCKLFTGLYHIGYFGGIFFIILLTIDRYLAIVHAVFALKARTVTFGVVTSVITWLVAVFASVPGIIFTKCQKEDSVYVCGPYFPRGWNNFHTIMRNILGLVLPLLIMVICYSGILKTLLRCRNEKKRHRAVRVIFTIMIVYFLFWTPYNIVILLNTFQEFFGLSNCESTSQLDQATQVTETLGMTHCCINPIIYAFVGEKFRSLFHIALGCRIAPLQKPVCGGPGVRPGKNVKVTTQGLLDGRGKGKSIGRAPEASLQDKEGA
Free fatty acid receptor 1 (Homo sapiens), sequence (O14842 whole entry): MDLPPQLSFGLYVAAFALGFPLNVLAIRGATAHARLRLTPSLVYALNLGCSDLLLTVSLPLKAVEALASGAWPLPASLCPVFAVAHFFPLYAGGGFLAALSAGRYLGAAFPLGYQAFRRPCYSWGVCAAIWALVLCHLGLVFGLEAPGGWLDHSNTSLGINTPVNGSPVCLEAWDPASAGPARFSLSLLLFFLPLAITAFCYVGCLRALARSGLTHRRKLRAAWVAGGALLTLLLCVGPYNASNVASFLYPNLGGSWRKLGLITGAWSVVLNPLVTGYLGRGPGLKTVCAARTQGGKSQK

As to `CC(C)[C@H](C(=O)Nc1ncc(F)s1)c1ccc(Cl)cc1`, in data set [1], the IC50 turned out to be 500 nM. For the same molecule, the CL in the data set with Rattus norvegicus [2] was determined as 43.3 mL/min/kg. Also, the results for the AUC (in the data set with Rattus norvegicus [3]; in data set [7]) were 194 ng·h/mL and 62000 ng·h/mL, respectively. For the same molecule, the MRT was found to be 228 min in data set [4] and 55.8 min in [8]. Moreover, the Vd in [5] turned out to be 9.8 L/kg. The molecule further yielded a Cmax in [6] of 83 ng/mL. In addition, the Tmax in data set [9] is 19.8 min. Moreover, the Efficacy in data set [10] is 103%. The inhibition entry with 3T3-L1 is “Dose-dependent effect”. The outcome (with Mus musculus [11]; in [13]; in data set [16]; in [17]; in data set [18]; in data set [19]) was inactive. For the same molecule, the outcome in data set [20] and in data set [21] was inactive. Further, the outcome with Mus musculus [12], in the data set on Mus musculus [14] and in the data set with Mus musculus [15] was Active.
